Source: PubChem (Broad Institute)
Hits are enriched below; roughly 3.4% of the tested compounds scored in any of these assays.
SIRT5 block – blocks human SIRT5 desuccinylation of peptide. Q9NXA8. Purified SirT5, succinyl-peptide AMC, trypsin-coupled fluorescence. inhibition, % at 15 µM. hit rate 1.1% among 330,000; in the data active = inhibition above about 15%
Target sequence (Q9NXA8 whole entry, looked up): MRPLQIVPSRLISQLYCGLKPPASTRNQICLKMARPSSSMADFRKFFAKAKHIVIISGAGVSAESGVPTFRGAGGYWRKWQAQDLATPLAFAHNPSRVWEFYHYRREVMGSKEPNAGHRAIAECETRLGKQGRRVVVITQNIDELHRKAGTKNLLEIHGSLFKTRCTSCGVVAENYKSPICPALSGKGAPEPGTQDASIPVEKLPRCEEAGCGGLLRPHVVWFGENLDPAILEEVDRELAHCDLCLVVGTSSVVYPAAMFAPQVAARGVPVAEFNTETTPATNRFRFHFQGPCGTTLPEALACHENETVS
E-sel inducer – E-selectin induction on HUVECs; P16581; HUVEC E-selectin immunofluorescence imaging; normalized: neutral wells 0, TNF-alpha wells 100; activation, % at 7.58 µM; hit rate 0.37% among 260,000; AID 686992;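 active = mean E-selectin-positive cell signal at least 10% of the positive control, reached in at least 60% of replicates, without over 20% cell loss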
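Read-out basis: % PE-positive cells; Test system: HUVEC primary endothelial cells; Technique: immunofluorescence imaging; Dosing: single-point compound dose.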
S100A4 MyoIIA – blocks human S100A4 binding to myosin IIA peptide; P26447; S100A4/TAMRA-MyoIIA peptide fluorescence polarization; inhibition, % at 10.7 µM; hit rate 0.14% among 360,000; AID 652163;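 active = mean inhibition of at least 70% across replicates, with every replicate also reaching that level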
Target sequence (P26447 whole entry, looked up): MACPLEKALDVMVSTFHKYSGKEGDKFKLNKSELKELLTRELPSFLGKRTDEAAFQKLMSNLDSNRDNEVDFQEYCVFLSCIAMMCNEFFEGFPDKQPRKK
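assay system = human S100A4 monomer with TAMRA-labelled myosin IIA peptide | also added = labelled myosin peptide probe, 5 nM | incubation = 5 min between mix addition and reading | control set = DMSO and TFP controls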
ERAP1 HTS inh – inhibitors of human ERAP1 aminopeptidase. inhibition, % at 10.7 µM. Q9NZ08. recombinant ERAP1, Leu-AMC fluorescence, 60 min. hit rate 0.15% among 340,000;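 active = mean replicate inhibition of at least 30%, or all replicates individually reaching that 30% level; inactive = mean below 30% and not every replicate reaching it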;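 also: 0% = neutral control wells and 100% = L-leucinethiol positive control wells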
rRNA inh HTS – selective bacterial rRNA inhibition in E. coli; E. coli WT GFP vs humanized-ribosome RFP mutants, fluorescence, 24 h; active compounds read low; DMSO median 0, no signal -100; hit rate 1.6% among 350,000; AID 720706; GFP signal change (wild-type ribosome), % (concentration not given with the values);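 active = significant combined selectivity score with lowered wild-type GFP, culture density cut under 30%, mutant RFP and density less affected; inactive = any of these conditions unmet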
AF4-AF9 inh – blocks AF4 peptide binding to human AF9 | P42568 | AlphaScreen, biotin-AF4 peptide binding to FLAG-AF9 | inhibition, % at 10 µM | hit rate 0.47% among 350,000 | AID 651704;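 active = every replicate reaching a set inhibition limit, whatever the replicate mean, cut at about 25% in these data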;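 also: 0% = plate neutral control median and 100% = total signal loss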
Starred values were filed as active, the others as inactive; ? = inconclusive; . = not tested or not shown; ! = a repeat was not active.

SMILES	SIRT5 block	E-sel inducer	S100A4 MyoIIA	ERAP1 HTS inh	rRNA inh HTS	AF4-AF9 inh
O=C(NCC(=O)N1CCN(c2ccccc2O)CC1)c1ccc(Br)o1	1.1	-2.2	-2.2	3.6	1.6	-8.2
O=C(Cc1ccc(Cl)cc1Cl)Nc1cccc(S(=O)(=O)Nc2ccccc2F)c1	29.7*	3.4	7.6	0.9	-4.2	-4.2
Cc1cccc(N2CCN(C(=O)CCC(=O)N3CC(C)Oc4ccccc43)CC2)c1C (centres undefined)	11.1	-0.1	0.6	4.6	-1.6	-13.4
CO[C@@H]1CN(C)C(=O)c2cc(NS(=O)(=O)c3ccccc3)ccc2OC[C@H](C)NC[C@H]1C	.	-0.1	3.5	2.3	1.7	-2.3
O=C(NCC1CCCCC1)c1ccc([N+](=O)[O-])cc1	.	.	-0.3	-2.8	7.2	1.2
COc1ccc(C/C(N)=N/OC(=O)c2cccs2)cc1	-1.2	.	0.0	-3.2	1.8	-2.4
CCN(CC(=O)Nc1ccc(NC(C)=O)cc1)C(=O)/C=C/c1cn(-c2ccccc2)nc1-c1cccs1	-2.7	-1.1	-3.5	-2.7	-18.1*	0.3
CCCCCCCCN1C(=O)[C@H](CC(=O)NCCC(C)C)C[C@@]2(C(=O)OCC)CCCC=C12	20.9*	.	10.5	-2.6	18.1	1.3
Cc1noc(C)c1NC(=O)Nc1ccc2c(c1)C(=O)N([C@@H](C)CO)C[C@@H](C)[C@@H](CN(C)S(=O)(=O)c1cn(C)cn1)OCCCC[C@@H](C)O2	17.4*	0.6	-4.7	6.3	0.3	-1.4
O=C(C[C@H]1CC[C@@H]2[C@H](COC[C@H](O)CN2CC2CCCC2)O1)NCC1CC1	-3.2	0.1	5.5	-3.3	-7.0	-2.9
CCCC#Cc1ccc2c(c1)[C@@H]1[C@@H](CCN1S(=O)(=O)c1ccccc1C)[C@@H](CO)N2	17.8*	1.3	-5.7	-1.4	-4.9	0.4
Cc1oc2c(CN3CCCC3)c(O)ccc2c(=O)c1-c1ccc(Br)cc1	-9.3	.	0.4	-1.9	-28.5*	2.5
COCC(=O)N1CCC2(CC1)CN(C(=O)CN1CCOCC1)[C@@H](CO)c1c2c2ccc(OC)cc2n1C	-0.6	0.2	-26.9	1.0	1.1	-16.0
CCS(=O)(=O)N1CC(=O)N2[C@H](CO)[C@H](c3ccc(C4=CCCC4)cc3)[C@@H]2C1	-5.9	0.1	10.8	0.2	-2.2	0.0
CCOC(=O)C1=NN(c2ccc([N+](=O)[O-])cc2)CC1C(=O)OC (centres undefined)	.	-0.3	.	.	.	.
CCCC(=O)N1C[C@@H]2[C@H](c3ccccc31)[C@@H](CO)N2C(=O)CC1CC1	-4.3	1.2	.	.	-4.7	.
O=C(CNCc1ccccc1)NCCCN1CCCC1=O	17.0*	0.0	-7.6	-7.2	4.0	1.3
CCCNC(=O)N(C)C[C@@H]1Oc2ncc(Br)cc2C(=O)N([C@@H](C)CO)C[C@H]1C	-4.2	-0.4	10.5	-1.2	4.5	-5.6
O=C(N[C@H]1C=C[C@H](CC(=O)N2CCOCC2)O[C@H]1CO)c1ccccn1	29.4*	-0.1	3.7	0.1	3.8	-1.8
Cc1nc2c(C)cccc2c(SC(=N)N)c1CC=C(Cl)Cl	-2.3	0.1	-3.8	3.3	-20.9*	1.8
Cc1cccc(CN2CCN(C3CN(Cc4cn(Cc5ccc(F)cc5)nn4)S(=O)(=O)C3)CC2)c1 (centres undefined)	2.2	0.8	-2.7	.	-5.4	2.8
C/C=C/c1ccc2c(c1)O[C@@H](CN(C)C(=O)c1cccc(F)c1)[C@@H](C)CN([C@@H](C)CO)S2(=O)=O	1.2	-0.1	-2.8	-0.1	-0.5	3.9
C[C@@H]1CN([C@@H](C)CO)C(=O)c2cccc(NS(=O)(=O)c3ccccc3)c2O[C@H]1CN(C)Cc1ccncc1	-9.2	-0.1	-2.5	0.9	-3.7	0.2
CSc1ccc2c(c1)C(N1CCN(C)CC1)Cc1ccccc1S2 (centres undefined)	-1.6	1.4	-5.1	5.8	-32.6	18.9
Cn1c2ccccc2c(=O)c2cc(NCCCN3CCOCC3)ccc21	-35.4	0.0	-3.4	51.6*	-19.8	-25.8
SMILES	SIRT5 block	E-sel inducer	S100A4 MyoIIA	ERAP1 HTS inh	rRNA inh HTS	AF4-AF9 inh
Fc1cccc(-c2cc3nc4c(c(NCc5ccco5)n3n2)CCCC4)c1	-0.8	.	-8.7	-2.3	-32.0*	-12.5
COc1ccccc1-c1cn(CC[C@H]2CC[C@H](NC(=O)C3CCC3)[C@H](CO)O2)nn1	0.0	0.0	9.1	-1.0	-1.3	0.8
Cc1ccccc1NC(=O)CCS(=O)(=O)c1ccc(Br)s1	-0.8	.	-7.7	0.8	.	2.3
CCOC(=O)CC1=NN(c2ccccc2)C(=O)C1	-2.6	.	-1.2	3.0	2.7	-0.7
CN1C(=O)c2ccccc2OC1(C)Cc1ccccc1 (centres undefined)	-2.7	1.7	-3.5	6.7	-20.8*	6.5
O=C(C[C@@H]1C=C[C@@H](NS(=O)(=O)c2cccc(F)c2)[C@H](CO)O1)NCc1ccc2c(c1)OCO2	0.3	0.5	10.0	2.6	2.7	0.2
COc1ccc2cc(C(=O)C3CCCN(C(=O)C4=NN(C)C(=O)CC4)C3)ccc2c1 (centres undefined)	-28.8	.	6.5	2.2	-25.6*	-0.6
C[C@H](CO)N1C[C@H](C)[C@H](CN(C)C(=O)C2CC2)Oc2cc(-c3ccccc3)ccc2S1(=O)=O	.	-0.4	.	.	-8.6	.
CN1c2ccc(C3=CCCCC3)cc2[C@@H]2[C@@H](CCN2C(=O)C2CCCCC2)[C@@H]1CO	17.8*	.	4.2	.	.	?
Oc1cccc(NC(=S)Nc2ccc(SC(F)F)cc2)c1	-6.4	16.0	0.9	0.8	-23.8	2.1
COc1ccc(CN(C)C[C@@H]2Oc3ccc(NS(=O)(=O)c4ccc(OC)cc4)cc3CC(=O)N([C@@H](C)CO)C[C@H]2C)cc1	-1.4	-0.4	-7.0	-0.4	1.1	-1.7
CO[C@H](CN(C)Cc1nccs1)[C@@H](C)CN([C@@H](C)CO)S(=O)(=O)c1ccc(C)cc1	19.3*	-0.2	-6.3	0.9	-0.6	-0.7
Cc1ccc(CNC(=O)CN2C(=O)NC(C)(c3cccc(Br)c3)C2=O)cc1 (centres undefined)	-3.2	-0.1	-4.1	-1.0	-28.9*	0.2
